This is a sample that favours compounds with a hit; in the whole collection about 2.8% have one here.
EP2 modulator: EP2 receptor modulators, cAMP readout, primary screen, cell-based, HTRF cAMP, PGE2 stimulation; Prostaglandin E2 receptor EP2 subtype (Homo sapiens), P43116; EP2-expressing cells, cAMP HTRF FRET, PGE2 co-stimulation; induction, % at 25 µM; 0.83% of 260,000 active;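 active = compounds whose cAMP rise, as percent of the full-agonist control response, exceeds 60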;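 also: rat C6 glioma line stably carrying human EP2 under a CMV promoter; the protocol text gives 20 µM as final concentration; 100% = response of wells given 1 µM PGE2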
Target sequence (P43116 whole entry, looked up): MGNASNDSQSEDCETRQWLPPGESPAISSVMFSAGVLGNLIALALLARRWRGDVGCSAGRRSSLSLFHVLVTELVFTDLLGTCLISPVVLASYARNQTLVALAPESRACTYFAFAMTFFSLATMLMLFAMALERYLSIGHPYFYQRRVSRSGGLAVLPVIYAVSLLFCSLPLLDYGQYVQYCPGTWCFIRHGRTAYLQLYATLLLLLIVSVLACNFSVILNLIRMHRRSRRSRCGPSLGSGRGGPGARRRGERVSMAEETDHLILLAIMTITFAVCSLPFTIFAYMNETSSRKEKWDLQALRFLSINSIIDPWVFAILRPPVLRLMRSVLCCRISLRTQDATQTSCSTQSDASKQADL
NPY Y1 blocker: NPY-Y1 receptor antagonists, primary screen, cell-based; HEK293-CNG Y1 cells, membrane potential fluorescence; NPY at EC95, then isoproterenol; inhibition, % at 3.6 µM; 1% of 200,000 active; AID 1040, 2008;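 active = inhibition above the campaign mean inhibition of all tested compounds plus 3 SD, cut at about 20% in these data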;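 also: 0% = DMSO wells given NPY plus isoproterenol and 100% = isoproterenol alone without NPY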
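Test system – HEK293 Y1/CNG channel cell line · Also added – NPY agonist 25 nM, then isoproterenol 1 µM plus Ro 20-1724 25 µM · Compound dosing – one concentration, 3.6 µM, in 0.4% DMSO · Schedule – compound incubation 1 h at room temperature, readout 45 min post-stimulation · Technique – fluorescence, membrane potential probe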
NPY2 pot ag: NPY-Y2 potentiators or agonists, primary screen, cell-based. Neuropeptide Y receptor type 2 (Homo sapiens), P49146. cells expressing NPY-Y2, potentiator/agonist read-out. activation, % at 3.6 µM. 0.45% of 220,000 active. AID 1359, 2008; in the data active = activation above about 27%;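 also: cells stimulated with NPY near EC25 plus isoproterenol at EC100; 0% = vehicle plus submaximal agonist and 100% = vehicle plus saturating agonist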
NPY1 pot ag: NPY-Y1 receptor potentiators or agonists, primary screen, cell-based | Neuropeptide Y receptor type 1 (Homo sapiens), P25929 | NPY-Y1 expressing cells, potentiator/agonist activation | activation, % at 3.6 µM | 0.37% of 220,000 active; in the data active = activation above about 33%, passing the limit was not always enough;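 also: cells stimulated with NPY at EC10 then isoproterenol at EC100; 0% = low agonist plus stimulus and 100% = saturating agonist plus stimulus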
NPY-Y2 antag: NPY-Y2 receptor antagonists, primary screen, cell-based; AID 793, 2007; Neuropeptide Y receptor type 2 (Homo sapiens), P49146; NPY-Y2 expressing cells, antagonist mode; inhibition, % at 2.7 µM; 0.99% of 140,000 active; in the data active = inhibition above about 17%;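 also: 0% = vehicle with agonist challenge and 100% = reference antagonist with challenge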
PGE2 EP2 inh: human EP2 receptor antagonists, primary screen, TR-FRET cAMP, C6 glioma cells. C6 glioma cells expressing human EP2; cells stimulated with saturating PGE2. inhibition, % at 25 µM. 0.52% of 260,000 active. AID 1422, 2008. Prostaglandin E2 receptor EP2 subtype (Homo sapiens), P43116;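 active = percent inhibition above 40 after rounding to a whole number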;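 also: rat C6 glioma host cells with rolipram phosphodiesterase inhibitor present; the protocol text gives 20 µM as final concentration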
NPY-Y2 pot conf: NPY-Y2 potentiators or agonists, confirmation, cell-based; cell-based NPY-Y2 potentiator/agonist assay; activation, % at 3.6 µM; shares compounds with NPY2 pot ag; 20% of 450 active; in the data active = activation above about 33%
NPY-Y1 counter: NPY-Y1 potentiators or agonists, counter-screen for NPY-Y2 potentiator project, cell-based, fluorescence | Y1 HEK293-CNG cells, membrane potential fluorescence | AID 1651, 2009 | shares compounds with NPY2 pot ag | activation, % at 3.6 µM | 20% of 450 active; in the data active = activation above about 45%;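 also: cells stimulated with submaximal NPY then isoproterenol with phosphodiesterase inhibitor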
NPY-Y1 agonist 2: NPY-Y1 direct agonists, selectivity assay for NPY-Y2 potentiator project, cell-based, fluorescence | 37% of 450 active | shares compounds with NPY2 pot ag | HEK293 Y1-CNGC, membrane potential fluorescence, agonism | activation, % at 3.6 µM;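 active = activation above the mean of DMSO-only control wells plus 3 SD, cut at about 18% in these data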;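 also: cells stimulated with 1 µM isoproterenol plus the PDE inhibitor Ro 20-1724; 0% = isoproterenol with DMSO and no NPY and 100% = 40 nM NPY; Y1 agonists lower the membrane potential dye signal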
CNGC inhibitor: CNGC cAMP sensor activity inhibitors, counter-screen for NPY-Y2 potentiator project, cell-based, HEK293-CNG parental, membrane potential fluorescence; shares compounds with NPY2 pot ag; isoproterenol cAMP; inhibition, % at 3.6 µM; 32% of 450 active;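 active = inhibition above the control-well mean plus 3 SD of those wells, cut at about 22% in these data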;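 also: 0% = DMSO with isoproterenol and 100% = DMSO without isoproterenol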
Y2 agonist ctr: NPY-Y2 direct agonists, counter-screen for NPY-Y2 potentiator project, cell-based, fluorescence; shares compounds with NPY2 pot ag; AID 1710, 2009; activation, % at 3.6 µM; HEK293 Y2/CNGC cells, membrane potential fluorescence, agonist mode; 56% of 450 active;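 active = activation above the mean of solvent-only control wells plus 3 SD, cut at about 10% in these data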;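 also: cells stimulated by isoproterenol with no NPY added so direct agonism is tested; 0% = DMSO with isoproterenol alone and 100% = NPY at EC100 plus isoproterenol; agonism lowers probe fluorescence through less cAMP and CNG channel opening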
* marks the source's active call; other numbers are inactive results; . = no result given; ! = not active in a repeat.

SMILES	EP2 modulator	NPY Y1 blocker	NPY2 pot ag	NPY1 pot ag	NPY-Y2 antag	PGE2 EP2 inh	NPY-Y2 pot conf	NPY-Y1 counter	NPY-Y1 agonist 2	CNGC inhibitor	Y2 agonist ctr
O=C(COc1ccc(Cl)cc1)Nc1ncc([N+](=O)[O-])s1	-32	4	40*	-1	.	-3	4	-6	-11	-4	10*
O=C(O)CCn1c(C(F)(F)F)nc2ccccc21	28	.	.	.	.	8	.	.	.	.	.
N#C/C(=N\Nc1ccc(Cl)cc1)C(=O)c1ccsc1	-20	.	59*	36	.	18	13	-10	-5	-1	6
CC(C)(C)n1nnnc1C(c1cccc(C#N)c1)N1CCCc2ccccc21 (configuration not stated)	31	16	27*	14	6	103*!	4	1	-1	7	10
CCOC(=O)c1c(C)sc2c1N(C(=O)CCl)c1cc(Cl)ccc1S2	34	2	38*	48	2	11	25	42	34*	4	9
Cc1cc(Nc2ccccc2)nc(-c2ccccc2O)n1	24	-6	34*	1	-5	16	37*	43	29*	27*	37*
[O-]/[N+](=C\c1ccncc1)c1ccc(Br)cc1	4	-5	57*	41	2	4	13	20	20*	1	7
N#C/C(=N/Nc1ccc([N+](=O)[O-])cc1)C(=N)N1CCCCC1	-52	-9	35*	28	.	4	32	45*	43*	28*	30*
N/C(=N\OC(=O)c1ccc(OCC(F)(F)F)nc1)c1ccc(Cl)cc1	-17	.	82*	-36	.	8	-11	-5	-16	-11	9
CCOC(=O)Cn1c(=O)c2c(nc(Br)n2Cc2ccccc2Cl)n(C)c1=O	25	4	-13	-36	4	20	.	.	.	.	.
COCCCn1c(O)c(/C=C2\N=C(C#N)C(=Nc3ccc(C)cc3)O2)sc1=S	-41	.	37*	27	.	9	19	9	-2	-4	27*
COc1cccc(N2CCN(c3ncnc4c3[nH]c3ccc(F)cc34)CC2C)c1 (configuration not stated)	-55	57*	39*	-25	8	99*	-4	-27	-40	-41	8
Cc1ccc2[nH]c(=O)c(CN(C(=S)Nc3ccc(F)cc3)C3CCCCC3)cc2c1	-60	.	.	.	.	9	.	.	.	.	.
CS(=O)(=O)Nc1ccc(Cc2ccc(NS(C)(=O)=O)cc2)cc1	3	-7	7	8	-1	5	.	.	.	.	.
O=C(NC1CCCC1)C(c1ccc(Cl)cc1)N(Cc1ccco1)C(=O)Cc1cccs1 (configuration not stated)	56	.	.	.	.	8	.	.	.	.	.
CC(=O)SCCC(=O)Nc1ccccc1	-8	-16	44*	26	-7	9	32	41	52*	37*	47*
Cc1ccc(-c2cc(N)c(=O)n(CC(=O)NC3CCCCCC3)n2)o1	-52	.	.	.	.	14	.	.	.	.	.
O=[N+]([O-])c1ccc(Nc2c3ccccc3nc3ccccc23)cc1	-80	-5	31*	25	.	16	47*	54*	36*	41*	45*
CCC(=O)N(C)Cc1cc2cc(OC)ccc2[nH]c1=O	-27	.	.	.	.	12	.	.	.	.	.
CN(C)CCCN(C(=O)/C=C/c1cccs1)c1nc2c(F)cccc2s1	-58	15	36*	21	.	6	66*	73*	55*	63*	65*
CCn1c(N2CCC(C(=O)NCCCCO)CC2)nc2ccccc21	-34	.	.	.	.	.	.	.	.	.	.
CC(C)n1c(=O)oc2cc(S(=O)(=O)NCC3CC4CCC3C4)ccc21 (configuration not stated)	-73	.	.	.	.	7	.	.	.	.	.
CCOc1ccc(C(=O)Nc2nnc(Cc3ccccc3)s2)cc1OCC	32	.	.	.	.	11	.	.	.	.	.
CC(=O)c1ccc(N2CCN(C(=S)Nc3cccc(F)c3)CC2)cc1	-42	-1	4	-8	0	24	.	.	.	.	.
CC(=O)N(CCS(=O)(=O)c1ccc(Cl)cc1)Cc1cccs1	-20	.	2	1	.	13	.	.	.	.	.
SMILES	EP2 modulator	NPY Y1 blocker	NPY2 pot ag	NPY1 pot ag	NPY-Y2 antag	PGE2 EP2 inh	NPY-Y2 pot conf	NPY-Y1 counter	NPY-Y1 agonist 2	CNGC inhibitor	Y2 agonist ctr
CCCc1cc(=O)[nH]c(SCC(=O)c2cc(C)n(C3CC3)c2C)n1	-32	5	-11	-38	11	7	.	.	.	.	.
COc1ccc(NC(=S)N/N=C/c2cccn2Cc2ccc(F)cc2)cc1	9	2	42*	20	.	5	17	7	-2	2	5
COc1ccc(C(C(=O)NC2CCCC2)N(Cc2ccco2)C(=O)c2ccco2)cc1 (configuration not stated)	-5	.	.	.	.	10	.	.	.	.	.
CCn1c2ccccc2c2cc(NC(=O)CSc3nnc(-c4ccccc4OC)n3N)ccc21	-23	-10	43*	15	-5	12	11	15	19*	17	16*
O=C(c1ccccc1)c1c2c(cc3sc4ccccc4[n+]13)-c1cccc3cccc-2c13	0	-7	40*	35	4	-1	51*	60*	54*	56*	60*
CN(C)CCCN(C(=O)c1ccc(Br)s1)c1nc2cc3c(cc2s1)OCO3	-23	8	43*	31	.	5	67*	79*	55*	66*	63*
Cc1cccc(C)c1Nc1c(-c2ccc(N3CCOCC3)cc2)nc2ncccn12	-49	-4	43*	36	-5	.	91*	111*	96*	83*	97*
